Measured values taken from ChEMBL document CHEMBL1130206, “Arylcarbamate derivatives of 1-piperidineethanol as potent ligands for 5-HT4 receptors” (J Med Chem, 1997).
Blank lines part the entries; values can stand above or below the molecule they belong to.

How the values were obtained:
[1] = biological target: T1, 5-hydroxytryptamine receptor 4 (Rattus norvegicus, UniProt Q62758); experiment: Binding affinity at 5-hydroxytryptamine 4 receptor in rat striatal membranes by [3H]GR-113808 displacement.; type: cell membranes, Striatum, Membrane
T1 sequence (Q62758 whole entry): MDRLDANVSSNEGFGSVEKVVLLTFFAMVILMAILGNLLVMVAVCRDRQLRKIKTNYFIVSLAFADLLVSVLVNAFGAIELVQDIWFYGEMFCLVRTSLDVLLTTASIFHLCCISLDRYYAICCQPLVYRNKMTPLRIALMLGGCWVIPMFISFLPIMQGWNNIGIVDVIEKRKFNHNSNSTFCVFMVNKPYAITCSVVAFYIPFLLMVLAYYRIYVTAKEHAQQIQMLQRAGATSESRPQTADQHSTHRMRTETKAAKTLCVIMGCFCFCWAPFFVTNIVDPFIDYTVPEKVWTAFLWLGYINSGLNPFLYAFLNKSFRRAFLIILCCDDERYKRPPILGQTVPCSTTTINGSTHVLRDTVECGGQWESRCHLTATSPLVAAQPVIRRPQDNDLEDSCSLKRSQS
Summary of the method: (§1)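 Rat striatal membranes in 50 mM Hepes pH 7.4, 0.1–0.2 mg protein in 0.5 mL, with [3H]GR 113808. Seven drug concentrations, tested in triplicate. Nonspecific binding defined with 10 μM ML 10302. Bound ligand collected by filtration on PEI-soaked GF/B filters, washed with 50 mM Tris-HCl pH 8.4, counted by scintillation. IC50 fitted, Ki from Cheng–Prusoff, ±SEM.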

[2] = biological target: T1, 5-hydroxytryptamine receptor 4; experiment: Binding affinity (Ki+/-SEM) against 5-hydroxytryptamine 4 receptor from cheng Prusoff equation by using [3H]GR-113808 in rat striatum; summary of the method: as §1
[3] = organism: Cavia porcellus; experiment: Antagonist activity was calculated as the concentration which produced a 50% reduction in the submaximal of 5-HT induced contractions guinea pig ileum; type: functional
[4] = organism: Cavia porcellus; experiment: Agonist activity was assessed as the concentration which gave a 50% increase in the response to electrical stimulation in the guinea pig ileum; NA is not active; type: functional
Summary of the method: (§2)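 Guinea pig ileum myenteric plexus–longitudinal muscle strip, 0.5 g tension, transmural stimulation at 0.2 Hz and 1.5 ms. Phenoxybenzamine 10^-7 M present, voltage set to give 50% of supramaximal contraction. After two reproducible cumulative 5-HT curves, a cumulative agonist curve was run (60–120 s contact). EC50 = concentration giving 50% increase of the stimulated response, relative to maximum. Max effect expressed as % of 5-HT maximum, 95% confidence limits.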

[5] = organism: Cavia porcellus; experiment: Agonist activity was assessed as the concentration which gave a 50% increase in the response to electrical stimulation in the guinea pig ileum; type: functional; summary of the method: as §2
[6] = biological target: T2, 5-hydroxytryptamine receptor 4 (Cavia porcellus, UniProt O70528); experiment: concentration which gave a 50% increase in the response to electrical stimulation against 5-hydroxytryptamine 4 receptor in the guinea pig ileum.; type: functional, tissue-based; summary of the method: as §2
T2 sequence (O70528 whole entry): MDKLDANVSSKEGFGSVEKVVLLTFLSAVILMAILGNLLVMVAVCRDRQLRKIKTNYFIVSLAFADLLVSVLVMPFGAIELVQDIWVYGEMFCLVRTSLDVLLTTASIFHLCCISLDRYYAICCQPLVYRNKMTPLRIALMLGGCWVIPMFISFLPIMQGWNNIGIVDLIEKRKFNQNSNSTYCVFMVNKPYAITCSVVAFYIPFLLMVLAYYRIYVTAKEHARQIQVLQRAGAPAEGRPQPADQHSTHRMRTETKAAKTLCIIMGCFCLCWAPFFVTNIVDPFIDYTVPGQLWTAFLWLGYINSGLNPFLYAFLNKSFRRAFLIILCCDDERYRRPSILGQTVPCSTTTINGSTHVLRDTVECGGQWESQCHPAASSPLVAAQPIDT

[7] = organism: Cavia porcellus; experiment: Antagonist activity was calculated as the concentration which produced a 50% reduction in the submaximal of 5-HT induced contractions guinea pig ileum and is expressed as percent of the maximum 5-HT response = 70%; type: functional
[8] = biological target: T2, 5-hydroxytryptamine receptor 4; experiment: The antagonist activity was calculated as the concentration which produced a 50% reduction against 5-hydroxytryptamine 4 receptor in guinea pig ileum.; type: functional, tissue-based
[9] = organism: Cavia porcellus; experiment: Antagonist activity was calculated as the concentration which produced a 50% reduction in the submaximal of 5-HT induced contractions guinea pig ileum and is expressed as percent of the maximum 5-HT response = 60%; type: functional
[10] = biological target: T2, 5-hydroxytryptamine receptor 4; experiment: The antagonist activity was calculated as the concentration which produced a 50% reduction against 5-hydroxytryptamine 4 receptor in guinea pig ileum. 95% confidence limits are in brackets.; type: functional, tissue-based
[11] = organism: Cavia porcellus; experiment: Agonist activity was assessed as the concentration which gave a 50% increase in the response to electrical stimulation in the guinea pig ileum and is expressed as percent of the maximum 5-HT response = 14%; type: functional; summary of the method: as §2
[12] = biological target: T2, 5-hydroxytryptamine receptor 4; experiment: concentration which gave a 50% increase in the response to electrical stimulation against 5-hydroxytryptamine 4 receptor in the guinea pig ileum. Activity expressed as percent of the maximum 5-HT response given in brackets.; type: functional, tissue-based; summary of the method: as §2
[13] = organism: Cavia porcellus; experiment: Agonist activity was assessed as the concentration which gave a 50% increase in the response to electrical stimulation in the guinea pig ileum and is expressed as percent of the maximum 5-HT response = 78%; type: functional; summary of the method: as §2

Compound: COc1ccccc1NC(=O)CCCN1CCCCC1
Ki [1]: > 1000 nM

Compound: Cn1cc(C(=O)OCC2CCN(CCNS(C)(=O)=O)CC2)c2ccccc21
IC50 [3]: 13 nM | EC50 [4]: Not Active

Compound: CCOc1ccccc1NC(=O)OCCN1CC(C)C[C@@H](C)C1 (single isomer, unassigned)
Ki [1]: 1.16 nM | IC50 [3]: 100 nM | EC50 [5]: > 1000 nM

Compound: CCN(CC)CCOC(=O)c1cc(Cl)c(N)cc1OC
IC50 [3]: 77 nM | EC50 [4]: Not Active

Compound: COc1cc(N)c(Cl)cc1NC(=O)OCCN1CCCCC1
Ki [2]: 39 nM | EC50 [6]: > 1000 nM

Compound: CCOc1ccccc1NC(=O)OCCN1C[C@H](C)C[C@H](C)C1
Ki [1]: 1.05 nM | EC50 [5]: > 1000 nM | IC50 [7]: 30 nM

Compound: COc1cc(N)c(Cl)cc1NC(=O)OCCN1CC(C)CC(C)C1 (centres undefined)
Ki [2]: 2.4 nM | IC50 [8]: 180 nM | EC50 [6]: > 1000 nM

Compound: COc1ccccc1NC(=O)OCCN1C[C@H](C)C[C@H](C)C1
Ki [1]: 2.6 nM | IC50 [9]: 160 nM | EC50 [5]: > 1000 nM

Compound: COc1cc(N)c(Cl)cc1NC(=O)OCCN1CCCC(C)C1 (centres undefined)
Ki [2]: 10.2 nM

Compound: COc1cc(N)c(Cl)cc1NC(=O)CCCN1CCCCC1
Ki [2]: > 1000 nM

Compound: COc1cc(N)c(Cl)cc1NC(=O)OCCN1CCCCCC1
Ki [2]: 14.5 nM | IC50 [10]: 207 nM | EC50 [6]: 100 nM

Compound: COc1cc(N)c(Cl)cc1C(=O)OCCN1C[C@H](C)C[C@H](C)C1
Ki [1]: 0.26 nM | IC50 [3]: 11 nM | EC50 [4]: Not Active

Compound: COc1cc(N)c(Cl)cc1NC(=O)OCCN1CCC(C)CC1
Ki [2]: 25.1 nM | IC50 [8]: 200 nM | EC50 [12]: 60 nM

Compound: COc1ccc(Cl)cc1NC(=O)OCCN1CCCCC1
Ki [1]: 4.2 nM | IC50 [3]: 30 nM | EC50 [11]: ~1000 nM

Compound: CCN(CC)CCOC(=O)Nc1cc(Cl)c(N)cc1OC
Ki [2]: 150 nM | IC50 [8]: 1000 nM | EC50 [12]: 300 nM

Compound: COc1cc(N)c(Cl)cc1C(=O)OCCN1CCCCC1
EC50 [13]: 4 nM

Compound: COc1cc(N)c(Cl)cc1NC(=O)OCCN1CCCC1
Ki [2]: 125 nM | EC50 [12]: 200 nM

More lines, now with the values ahead:

Ki [2]: > 1000 nM
Compound: Nc1ccc(NC(=O)OCCN2CCCCC2)cc1

Ki [1]: 81 nM
Compound: COc1ccccc1NC(=O)OCCCN1CCCCC1

Ki [1]: 60.8 nM | IC50 [3]: > 1000 nM | EC50 [5]: > 1000 nM
Compound: O=C(Nc1cccc(Cl)c1)OCCN1CCCCC1

Ki [1]: > 1000 nM
Compound: O=C(Nc1ccccc1Cl)OCCN1CCCCC1

Ki [1]: 728 nM
Compound: O=C(Nc1ccc(Cl)cc1)OCCN1CCCCC1

Ki [1]: > 1000 nM
Compound: COc1ccc(NC(=O)OCCN2CCCCC2)cc1

Ki [1]: 469 nM
Compound: COc1cccc(NC(=O)OCCN2CCCCC2)c1

Ki [1]: 2.6 nM | IC50 [3]: 62 nM | EC50 [5]: > 1000 nM
Compound: CCOc1ccccc1NC(=O)OCCN1CCCCC1

Ki [2]: > 1000 nM
Compound: Nc1ccccc1NC(=O)OCCN1CCCCC1

Ki [1]: 31.7 nM | IC50 [3]: ~1000 nM | EC50 [5]: > 1000 nM
Compound: O=C(Nc1ccccc1)OCCN1CCCCC1

Ki [1]: 8.9 nM | IC50 [3]: ~300 nM | EC50 [11]: ~100 nM
Compound: COc1ccccc1NC(=O)OCCN1CCCCC1

Ki [2]: > 1000 nM
Compound: Nc1cccc(NC(=O)OCCN2CCCCC2)c1
